Laboratory results as given in ChEMBL document CHEMBL1250457, “Elucidation of the topography of the thapsigargin binding site in the sarco-endoplasmic calcium ATPase” (Bioorg Med Chem, 2010).

Molecular target: Sarcoplasmic/endoplasmic reticulum calcium ATPase 1 (Oryctolagus cuniculus, UniProt P04191)
Test: Inhibition of rabbit sarcoplasmic reticulum calcium ATPase by ATP regeneration assay
Method in brief: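 SERCA1a purified from rabbit skeletal muscle SR vesicles with low deoxycholate. Enzyme (1 mg/mL) pre-equilibrated 2.5–6 min with cumulatively added inhibitor (DMSO) in 1 mM EGTA, 1 mM Mg2+, 10 mM Tes pH 7.5, 100 mM KCl. Then diluted to 4 nM at 20 °C into NADH-coupled PK/LDH medium: 0.1 mM Ca2+, 1 mM Mg2+, 5 mM MgATP, 1 mM PEP, 0.15 mM NADH. Rate of A340 decrease.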

Sarcoplasmic/endoplasmic reticulum calcium ATPase 1, sequence (P04191 whole entry): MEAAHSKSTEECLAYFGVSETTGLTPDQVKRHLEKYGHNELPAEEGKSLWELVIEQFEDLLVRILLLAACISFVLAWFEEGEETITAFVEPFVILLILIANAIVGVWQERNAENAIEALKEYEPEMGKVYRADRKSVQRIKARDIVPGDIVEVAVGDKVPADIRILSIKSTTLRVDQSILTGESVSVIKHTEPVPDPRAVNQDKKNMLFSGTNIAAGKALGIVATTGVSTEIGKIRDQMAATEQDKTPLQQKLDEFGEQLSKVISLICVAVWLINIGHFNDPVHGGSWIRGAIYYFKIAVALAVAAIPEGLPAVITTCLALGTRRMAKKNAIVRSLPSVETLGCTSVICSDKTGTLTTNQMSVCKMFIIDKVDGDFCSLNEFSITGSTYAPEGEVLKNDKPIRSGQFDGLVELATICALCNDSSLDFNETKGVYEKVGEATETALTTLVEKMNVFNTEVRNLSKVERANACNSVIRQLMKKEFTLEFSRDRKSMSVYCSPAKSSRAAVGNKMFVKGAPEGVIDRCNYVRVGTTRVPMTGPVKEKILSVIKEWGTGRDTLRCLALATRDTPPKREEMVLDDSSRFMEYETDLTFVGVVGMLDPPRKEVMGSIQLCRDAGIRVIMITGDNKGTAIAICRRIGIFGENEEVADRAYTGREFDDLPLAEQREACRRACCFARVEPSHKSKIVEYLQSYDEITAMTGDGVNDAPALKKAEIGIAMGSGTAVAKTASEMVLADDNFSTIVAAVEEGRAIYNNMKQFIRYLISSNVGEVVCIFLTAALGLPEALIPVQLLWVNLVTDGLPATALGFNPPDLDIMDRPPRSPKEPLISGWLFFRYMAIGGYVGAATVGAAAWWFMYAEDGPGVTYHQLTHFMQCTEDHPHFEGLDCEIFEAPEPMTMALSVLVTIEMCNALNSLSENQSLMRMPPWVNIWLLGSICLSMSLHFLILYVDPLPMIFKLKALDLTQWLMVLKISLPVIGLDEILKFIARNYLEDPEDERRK

C/C=C(/C)C(=O)O[C@H]1C(C)=C2[C@H]([C@@H]1OC(=O)CCCCCCC)[C@@](C)(O)C[C@H](OC(=O)CCC)[C@@]1(O)[C@H]2OC(=O)[C@@]1(C)O
IC50: 20 nM

C/C=C(/C)C(=O)O[C@H]1C(C)=C2[C@H]([C@@H]1OC(=O)CCCCCCC)[C@@](C)(O)C[C@H](OC(=O)CCCCCCC)[C@@]1(O)[C@H]2OC(=O)[C@@]1(C)O
IC50: 20 nM

C/C=C(/C)C(=O)O[C@H]1C(C)=C2[C@H]([C@@H]1OC(=O)CCCCCCC)[C@@](C)(OC(=O)CCC)C[C@H](OC(=O)CCC)[C@@]1(O)[C@H]2OC(=O)[C@@]1(C)O
IC50: 2.5 nM

C/C=C(/C)C(=O)O[C@H]1C(C)=C2[C@H]([C@@H]1OC(=O)CCCCCCC)[C@@](C)(OC(=O)CCCCCCC)C[C@H](OC(=O)CCC)[C@@]1(O)[C@H]2OC(=O)[C@@]1(C)O
IC50: 16 nM

C/C=C(/C)C(=O)O[C@H]1C(C)=C2[C@H]([C@@H]1OC(=O)CCCCCCC)[C@@](C)(OC(=O)c1ccccc1)C[C@H](OC(=O)CCC)[C@@]1(O)[C@H]2OC(=O)[C@@]1(C)O
IC50: 15.6 nM

C/C=C(/C)C(=O)O[C@H]1C(C)=C2[C@H]([C@@H]1OC(=O)CCCCCCC)[C@@](C)(OC(=O)c1ccc(-c3ccccc3)cc1)C[C@H](OC(=O)CCC)[C@@]1(O)[C@H]2OC(=O)[C@@]1(C)O
IC50: > 70 nM

C/C=C(/C)C(=O)O[C@H]1C(C)=C2[C@H]([C@@H]1OC(=O)CCCCCCC)[C@@](C)(OC(=O)Cc1ccc(-c3ccccc3)cc1)C[C@H](OC(=O)CCC)[C@@]1(O)[C@H]2OC(=O)[C@@]1(C)O
IC50: 27 nM

C/C=C(/C)C(=O)O[C@H]1C(C)=C2[C@H]([C@@H]1OC(=O)c1ccccc1)[C@@](C)(OC(C)=O)C[C@H](OC(=O)CCC)[C@@]1(O)[C@H]2OC(=O)[C@@]1(C)O
IC50: 1.6 nM

C/C=C(/C)C(=O)O[C@H]1C(C)=C2[C@H]([C@@H]1OC(=O)CCCCCCC)[C@@](C)(OC(=O)CCC)C[C@@H]1OC(C)(C)O[C@]3(C)C(=O)O[C@@H]2[C@]13OC(=O)CCC
IC50: > 70 nM

C/C=C(/C)C(=O)O[C@H]1C(C)=C2[C@H]([C@@H]1OC(=O)CCCCCCC)[C@@](C)(OC(=O)CCC)C[C@@H]1OC(C)(C)O[C@]3(C)C(=O)O[C@@H]2[C@]13O
IC50: 19 nM

C/C=C(/C)C(=O)O[C@H]1C(C)=C2[C@H]([C@@H]1OC(=O)CCCCCCC)[C@@](C)(OC(=O)CCC)C[C@H](OC(=O)CCC)[C@@]1(O)[C@H]2OC(=O)[C@@]1(C)OC(=O)CCC
IC50: 11.1 nM

CCCCCCCC(=O)O[C@H]1[C@H]2C(=C(C)[C@@H]1O)[C@@H]1OC(=O)[C@@](C)(O)[C@@]1(O)[C@@H](OC(=O)CCC)C[C@]2(C)OC(C)=O
IC50: > 70 nM

CCCCCCCC(=O)O[C@H]1[C@H]2C(=C(C)[C@@H]1OC(=O)c1ccccc1)[C@@H]1OC(=O)[C@@](C)(O)[C@@]1(O)[C@@H](OC(=O)CCC)C[C@]2(C)OC(C)=O
IC50: 0.8 nM

CCCCCCCC(=O)O[C@H]1[C@H]2C(=C(C)[C@@H]1OC(=O)c1cccc(C)c1)[C@@H]1OC(=O)[C@@](C)(O)[C@@]1(O)[C@@H](OC(=O)CCC)C[C@]2(C)OC(C)=O
IC50: 9 nM

CCCCCCCC(=O)O[C@H]1[C@H]2C(=C(C)[C@@H]1OC(=O)Cc1ccc(-c3ccccc3)cc1)[C@@H]1OC(=O)[C@@](C)(O)[C@@]1(O)[C@@H](OC(=O)CCC)C[C@]2(C)OC(C)=O
IC50: 18 nM

CCCCCCCC(=O)O[C@H]1[C@H]2C(=C(C)[C@@H]1OC(=O)c1ccccc1-c1ccccc1)[C@@H]1OC(=O)[C@@](C)(O)[C@@]1(O)[C@@H](OC(=O)CCC)C[C@]2(C)OC(C)=O
IC50: 3 nM

CCCCCCCC(=O)O[C@H]1[C@H]2C(=C(C)[C@@H]1OC(=O)c1ccc(C)cc1)[C@@H]1OC(=O)[C@@](C)(O)[C@@]1(O)[C@@H](OC(=O)CCC)C[C@]2(C)OC(C)=O
IC50: 44 nM

CCCCCCCC(=O)O[C@H]1[C@H]2C(=C(C)[C@@H]1OC(=O)c1ccc(-c3ccccc3)cc1)[C@@H]1OC(=O)[C@@](C)(O)[C@@]1(O)[C@@H](OC(=O)CCC)C[C@]2(C)OC(C)=O
IC50: > 70 nM

C/C=C(/C)C(=O)O[C@H]1C(C)=C2[C@H]([C@@H]1OC(=O)CCCCCCC)[C@@](C)(OC(C)=O)C[C@H](O)[C@@]1(O)[C@H]2OC(=O)[C@@]1(C)O [DEBUTANOYLTHAPSIGARGIN]
IC50: 10 nM

C/C=C(/C)C(=O)O[C@H]1C(C)=C2[C@H]([C@@H]1OC(=O)CCCCCCC)[C@@](C)(OC(C)=O)C[C@H](OC(=O)CCC)[C@@]1(O)[C@H]2OC(=O)[C@@]1(C)O [THAPSIGARGIN]
IC50: 0.2 nM
